SR-BI DiI inh – inhibitors of SR-BI mediated HDL lipid uptake, primary screen, ldlA[mSR-BI] cells, fluorescence, single point | ldlA[mSR-BI] CHO cells, DiI-HDL uptake fluorescence, 3 h | 320,000 tested, 0.96% active | inhibition, % at 12.5 µM;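 active means mean replicate inhibition of at least 70% and a set share of replicates each scoring 70 or more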;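 further: 0% = median of neutral control wells and 100% = median of positive control wells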
NOD2 RIPK2 PPI – NOD2-RIPK2 binding disruptors in cells, primary screen, fluorescence, CHO cells, BLA complementation; Receptor-interacting serine/threonine-protein kinase 2 (Homo sapiens), O43353; CCF4 ratio; inhibition, % at 4.98 µM; 360,000 tested, 0.38% active; in the data active means inhibition above about 21%;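 further: 0% = vehicle only and 100% = reference blocker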
Hep lipid drop – inhibitors of hepatocyte lipid droplet formation, primary screen, imaging, high-throughput imaging, BODIPY stain. AML12 mouse hepatocytes, oleate lipid droplets. inhibition, % at 6.5 µM. 240,000 tested, 0.4% active. AID 1656, 2009;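 active means lipid droplet intensity inhibited by at least 50%, with more than 500 cells counted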
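Test system: AML12 hepatocytes (mouse); reagent: oleate loading, 100 µM; dosing: one dose, 6.5 µM compound; incubation: overnight exposure; signal: fluorescence imaging, 20x objective, two fields per well; read-out basis: % inhibition of corrected integrated BODIPY droplet signal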
TLR9-MyD88 block – inhibitors of TLR9-MyD88 association in cells, primary screen, cell-based, CHO, BLA complementation, fluorescence; inhibition, % at 4.98 µM; Toll-like receptor 9 (Homo sapiens) + Myeloid differentiation primary response protein …; CCF4 FRET ratio; AID 504734, 2011; 340,000 tested, 0.21% active;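 active means inhibition above the mean over all tested compounds plus 3 SD, cut at about 21% in these data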;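 further: 0% = DMSO only wells and 100% = clavulanate BLA inhibitor control wells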
TLR4 MyD88 comp – inhibitors of TLR4-MyD88 association in cells, primary screen, cell-based, HeLa CL3-4, BLA complementation, FRET ratio. 200,000 tested, 0.18% active. inhibition, % at 8.4 µM. HeLa CL3-4 TLR4/MyD88 BLA complementation. Toll-like receptor 4 (Homo sapiens) + Myeloid differentiation primary response protein …; in the data active means inhibition above about 25%;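 further: 0% = vehicle and 100% = reference inhibitor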
Target sequence (O00206 whole entry, looked up): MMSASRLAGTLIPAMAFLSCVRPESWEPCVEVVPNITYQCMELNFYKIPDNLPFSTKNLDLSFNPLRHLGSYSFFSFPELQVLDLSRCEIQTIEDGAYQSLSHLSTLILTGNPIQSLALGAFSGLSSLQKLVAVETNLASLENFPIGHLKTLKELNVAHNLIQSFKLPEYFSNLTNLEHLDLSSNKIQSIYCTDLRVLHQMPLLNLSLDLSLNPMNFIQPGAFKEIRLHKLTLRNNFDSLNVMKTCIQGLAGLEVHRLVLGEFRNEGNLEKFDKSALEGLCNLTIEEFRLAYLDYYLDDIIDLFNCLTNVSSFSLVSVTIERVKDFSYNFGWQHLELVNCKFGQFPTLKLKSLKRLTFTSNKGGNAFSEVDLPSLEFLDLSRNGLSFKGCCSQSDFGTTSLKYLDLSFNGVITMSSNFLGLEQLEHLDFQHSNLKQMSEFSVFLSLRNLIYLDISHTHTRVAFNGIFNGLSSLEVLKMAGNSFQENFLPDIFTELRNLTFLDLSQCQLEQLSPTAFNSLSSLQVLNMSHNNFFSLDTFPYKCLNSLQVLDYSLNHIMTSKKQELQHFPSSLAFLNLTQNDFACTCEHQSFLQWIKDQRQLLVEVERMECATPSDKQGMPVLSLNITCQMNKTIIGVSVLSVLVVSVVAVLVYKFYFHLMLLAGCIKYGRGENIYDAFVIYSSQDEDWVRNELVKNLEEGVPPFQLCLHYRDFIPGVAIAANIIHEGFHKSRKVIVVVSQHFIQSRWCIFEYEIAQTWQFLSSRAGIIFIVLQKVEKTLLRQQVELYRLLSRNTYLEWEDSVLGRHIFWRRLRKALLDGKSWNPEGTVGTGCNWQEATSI
Target sequence (Q99836 whole entry, looked up): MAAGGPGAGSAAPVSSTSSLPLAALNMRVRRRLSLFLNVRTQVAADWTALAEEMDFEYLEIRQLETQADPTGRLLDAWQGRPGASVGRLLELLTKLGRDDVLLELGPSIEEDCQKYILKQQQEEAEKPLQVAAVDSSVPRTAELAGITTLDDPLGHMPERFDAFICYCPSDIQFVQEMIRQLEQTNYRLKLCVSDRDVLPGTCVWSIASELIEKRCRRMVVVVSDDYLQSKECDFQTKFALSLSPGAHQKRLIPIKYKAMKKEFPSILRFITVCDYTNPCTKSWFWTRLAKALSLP
SR-BI uptake up – activators of SR-BI mediated DiI-HDL uptake, primary screen, ldlA[mSR-BI] CHO cells, DiI fluorescence. 3 h; 100 = double the neutral-control signal. activation, % at 12.5 µM. 320,000 tested, 0.096% active. AID 504775, 2011;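 active means mean replicate activation of at least 60% and every replicate at or above 60%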;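 further: 0% = median plate neutral-control signal and 100% = twice that signal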
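material = CHO ldlA[mSR-BI] cells | medium = Ham's F12 with 0.5% BSA, HEPES 25 mM, pH 7.4 | reagent = fluorescent DiI-HDL, 10 µg/mL final | compound dosing = single-point compound dose | incubation = 3 h, 37 °C | measured by = bottom-read fluorescence, 550/595 nm | measure = HDL uptake via cellular fluorescence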
* hit, by the source's call; ? = inconclusive; · = not tested or not shown. A selection: hits, their analogues and other compounds. The true share with any hit is near 1.6%.

SMILES | SR-BI DiI inh | NOD2 RIPK2 PPI | Hep lipid drop | TLR9-MyD88 block | TLR4 MyD88 comp | SR-BI uptake up
COc1ccc(-c2[nH]c(-c3cc(OC)c4c(c3)OCO4)nc2-c2ccccc2)cc1 | 88* | -18 | 0 | 1 | -3 | -88
O=C(CSc1nnc(NC(=O)c2ccc(F)cc2F)s1)NC1CCCC1 | · | -24 | -2 | 1 | · | ·
O=C(c1ccc(Cl)c(Cl)c1)c1cc(-c2ccccn2)c(N2CCOCC2)s1 | 41 | 24* | · | 11 | 22 | -41
CCC(c1nnnn1-c1ccc2c(c1)OCCO2)N1CCN(c2cc(C)ccc2C)CC1 (stereo unspecified) | · | -11 | · | · | · | ·
Cc1c(-c2ccccc2)nc2ccccc2c1C(=O)Oc1ccc([N+](=O)[O-])cc1 | 88* | 1 | · | -3 | -4 | -88
CCOC(=O)c1ccc(N/C=C\C(=O)c2cccc(OC)c2)cc1 | 18 | -6 | 3 | -5 | -4 | -18
O=C1CC(c2ccc(O)cc2)Oc2cc(O)cc(O)c21 (stereo unspecified) | 20 | -5 | 4 | -2 | 2 | -20
COc1ccc(C(=O)Nc2ccc(C3(C#N)CCCC3)cc2)cc1 | 88* | -1 | -4 | -5 | 3 | -88
COc1ccc(/C=C(\NC(=O)c2ccccc2)C(=O)N/N=C/c2sccc2C)cc1 | 48 | 0 | 4 | -9 | 6 | -48
COc1ccc(Nc2nc(-c3cccs3)cs2)c(OC)c1 | 54 | -5 | · | -5 | 1 | -54
CCCCCC(=O)NC(=S)Nc1ccc(Br)cc1C | -70 | -9 | -8 | -5 | -3 | 70*
COc1cc(C(=O)Nc2ccc(N3CCN(C(=O)c4ccc(C)cc4)CC3)cc2)cc(OC)c1OC | 76* | 9 | -7 | -13 | · | ·
O=C(COC(=O)/C=C/c1ccccc1[N+](=O)[O-])NCc1ccco1 | -8 | -15 | · | 4 | · | 8
CCC(=O)N1CCN(c2ccc(Cl)cc2NC(=O)c2ccc(N3CCCC3)c([N+](=O)[O-])c2)CC1 | 76* | -3 | · | 2 | 19 | -76
C=CCNC(=O)c1onc(CSc2ccccn2)c1C(=O)NCC=C | -25 | -2 | · | -6 | · | 25
COc1ccccc1/C=C/C(=O)Nc1cccc(S(=O)(=O)NC2=NCCCCC2)c1 | 72* | -9 | 6 | -1 | -15 | -72
CC1CCCN(C(=O)COC(=O)Cn2cnc3ccccc32)C1 (stereo unspecified) | -7 | -6 | · | -12 | · | 7
N#C/C(=C/c1ccc(-c2ccc([N+](=O)[O-])cc2)o1)C(=O)Nc1nc(-c2cccs2)cs1 | 88* | -4 | · | -10 | · | -88
Cc1onc(-c2ccccc2)c1NC(=O)Nc1c(-c2ccccc2)noc1C | 2 | 10 | · | -10 | -6 | -2
COc1cccc(OC)c1C(=O)Nc1ccc2c(c1)N(S(=O)(=O)c1cccs1)CCC2 | 77* | 0 | -2 | 1 | · | -77
CCCn1nnc(NC(=S)NC(=O)/C=C/c2ccc(Cl)cc2)n1 | -364 | 4 | -8 | -6 | · | 364*
CCOc1ccccc1/C=C/c1onc(C)c1S(=O)(=O)N1CCC(C(=O)NC)CC1 | ? | -3 | -5 | 7 | · | -72
O=C(NCC(c1cccs1)N1CCOCC1)c1cc([N+](=O)[O-])cc([N+](=O)[O-])c1 (stereo unspecified) | -5 | -8 | 0 | -14 | 10 | 5
O=C(/C=C1\NC2(CCCC2)Cc2ccccc21)C(=O)N/N=C/c1ccccc1O | 114* | -8 | -1 | -11 | 2 | -114
